{"source": "ChEMBL document CHEMBL4043223", "about": "“Structure-activity relationship study of small molecule inhibitors of the DEPTOR-mTOR interaction” (Bioorg Med Chem Lett, 2017)", "key": {"[1]": {"test_system": "RPMI-8226", "assay": "Cytotoxicity against human RPMI8226 cells after 48 hrs by MTT assay", "type": "functional, cell-based", "conditions": "RPMI-8226, 48 h", "method_in_brief": "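MTT in RPMI-8226 cells: 1–2 × 10^4 cells per well in complete medium, exposed 48 h to a range of compound concentrations. MTT reduction to formazan read at 570 nm. Quadruplicate wells per group; OD given as % of DMSO-only control set at 100%. IC50 taken from the concentration series.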"}, "[2]": {"test_system": "MM1.S", "assay": "Cytotoxicity against human MM1S cells after 48 hrs by MTT assay", "type": "functional, cell-based", "method_in_brief": "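MM1.S myeloma cells (DEPTOR-over-expressing) in 48 h MTT: 1–2 × 10^4 cells per well, graded compound concentrations, formazan at 570 nm. Quadruplicate wells; survival as % of DMSO control; IC50 derived from the concentration range.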"}, "[3]": {"assay": "Therapeutic index, ratio of IC50 for PBL (unknown origin) to IC50 for human RPMI8226 cells", "method_in_brief": "(§1)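 Normal peripheral blood lymphocytes tested head-to-head with 8226 myeloma cells in 48 h MTT assays. […] Therapeutic index = IC50(PBL)/IC50(8226).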"}, "[4]": {"molecular_target": "DEP domain-containing mTOR-interacting protein (Homo sapiens) (UniProt Q8TB45)", "sequence (Q8TB45 whole entry, the tested form may be a part)": "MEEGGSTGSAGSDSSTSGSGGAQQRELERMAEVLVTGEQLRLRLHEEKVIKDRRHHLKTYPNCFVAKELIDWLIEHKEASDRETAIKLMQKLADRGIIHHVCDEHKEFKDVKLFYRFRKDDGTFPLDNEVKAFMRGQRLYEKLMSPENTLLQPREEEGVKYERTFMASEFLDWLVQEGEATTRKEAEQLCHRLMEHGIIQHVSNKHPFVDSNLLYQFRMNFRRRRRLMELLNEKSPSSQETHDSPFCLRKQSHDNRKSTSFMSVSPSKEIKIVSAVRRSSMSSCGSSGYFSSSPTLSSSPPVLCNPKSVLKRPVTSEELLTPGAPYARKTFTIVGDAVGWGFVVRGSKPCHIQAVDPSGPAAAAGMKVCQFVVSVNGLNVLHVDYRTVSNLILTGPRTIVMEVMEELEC", "assay": "Inhibition of mTOR binding to DEPTOR in human RPMI8226 cells assessed as increase in mTORC1-associated p70 phosphorylation at […] after 6 hrs by Western blot analysis", "type": "cell-based"}, "[5]": {"test_system": "RPMI-8226", "assay": "Induction of apoptosis in human RPMI8226 cells assessed as caspase3 activation in presence of mTOR inhibitor pp242 by cytofix/cytoperm staining based flow cytometry", "type": "functional, cell-based"}, "[6]": {"test_system": "PBL", "assay": "Cytotoxicity against PBL (unknown origin) after 48 hrs by MTT assay", "type": "cell-based", "method_in_brief": "as §1"}, "[7]": {"test_system": "Mus musculus", "assay": "Toxicity in mouse xenografted with human RPMI8226 cells assessed as effect on WBC level at 20 mg/kg, ip administered daily for 3 days measured post last dose", "type": "organism-based", "conditions": "in vivo, 72 h", "method_in_brief": "(§2)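 Immunodeficient mice inoculated subcutaneously with 8226 myeloma cells. Once tumors reached 500 mm3, daily treatment at 20 mg/kg was started.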"}, "[8]": {"molecular_target": "DEP domain-containing mTOR-interacting protein (Homo sapiens) (UniProt Q8TB45)", "assay": "Inhibition of mTOR binding to DEPTOR in human RPMI8226 cells assessed as increase in mTORC1-associated p70 phosphorylation at 1 uM after 6 hrs by Western blot analysis", "type": "cell-based", "method_in_brief": "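8226 cells exposed 6 h to compound, DMSO in untreated controls. Lysates run on 12.5% SDS-PAGE, transferred to PVDF, probed for phospho- and total p70. Densitometric phospho/total ratio expressed as fold versus parent compound B set at 1; mean ± SD, n = 4.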"}, "[9]": {"molecular_target": "DEP domain-containing mTOR-interacting protein (Homo sapiens) (UniProt Q8TB45)", "assay": "Inhibition of mTOR binding to DEPTOR in human RPMI8226 cells assessed as decrease in AKT phosphorylation at […] residue by Western blot analysis", "type": "cell-based"}, "[10]": {"test_system": "Mus musculus", "assay": "Toxicity in mouse xenografted with human RPMI8226 cells assessed as effect on platelet level at 20 mg/kg, ip administered daily for 3 days measured post last dose", "type": "organism-based", "conditions": "in vivo, 72 h", "method_in_brief": "as §2"}, "[11]": {"test_system": "RPMI-8226", "assay": "Cytotoxicity against human RPMI8226 cells after 48 hrs in presence of mTOR inhibitor pp242 by MTT assay", "type": "functional, cell-based"}, "[12]": {"test_system": "Mus musculus", "assay": "Toxicity in mouse xenografted with human RPMI8226 cells assessed as effect on RBC level at 20 mg/kg, ip administered daily for 3 days measured post last dose", "type": "organism-based", "conditions": "in vivo, 72 h", "method_in_brief": "as §2"}, "[13]": {"molecular_target": "DEP domain-containing mTOR-interacting protein (Homo sapiens) (UniProt Q8TB45)", "assay": "Inhibition of mTOR binding to DEPTOR in human RPMI8226 cells assessed as increase in mTORC1-associated S6 phosphorylation by Western blot analysis", "type": "cell-based"}, "[14]": {"molecular_target": "DEP domain-containing mTOR-interacting protein (Homo sapiens) (UniProt Q8TB45)", "assay": "Inhibition of DEPTOR in human RPMI8226 cells assessed as upregulation of mTORC1-dependant p21 expression at 0.5 to 2 uM after 6 hrs by Western blot analysis", "type": "cell-based"}, "[15]": {"molecular_target": "DEP domain-containing mTOR-interacting protein (Homo sapiens) (UniProt Q8TB45)", "assay": "Inhibition of mTOR binding to DEPTOR in human RPMI8226 cells assessed as increase in mTORC1-associated 4E-BP1 phosphorylation by Western blot analysis", "type": "cell-based"}, "[16]": {"molecular_target": "DEP domain-containing mTOR-interacting protein (Homo sapiens) (UniProt Q8TB45)", "assay": "Inhibition of mTOR binding to DEPTOR in human RPMI8226 cells at 0.5 uM treated 6 hrs followed by DEPTOR immunoprecipitation by immunoblotting analysis", "type": "cell-based", "method_in_brief": "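Co-immunoprecipitation: 8226 cells treated 6 h with DMSO or 0.5 µM compound. DEPTOR immunoprecipitated; precipitates immunoblotted for DEPTOR and bound mTOR.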"}, "[17]": {"test_system": "RPMI-8226", "assay": "Cytotoxicity against RAPTOR knockdown human RPMI8226 cells at 0.12 to 1 uM after 48 hrs by MTT assay", "type": "functional, cell-based", "method_in_brief": "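8226 cells infected with lentivirus carrying shRAPTOR or control shSCRAMBLE, knockdown confirmed by immunoblot. Cells then incubated with increasing compound concentrations; MTT read-out after 48 h, formazan at 570 nm, as % of DMSO control.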"}, "[18]": {"species_on_record": "Homo sapiens", "assay": "Activation of mTORC1 in DEPTOR knockdown human RPMI8226 cells assessed as increase in p70 phosphorylation", "method_in_brief": "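DEPTOR silenced in 8226 cells by shRNA lentivirus, with shScramble-transfected cells as control. Cells drug-treated, then p70 phosphorylation assessed by immunoblot.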"}, "[19]": {"molecular_target": "DEP domain-containing mTOR-interacting protein (Homo sapiens) (UniProt Q8TB45)", "assay": "Inhibition of mTOR binding to DEPTOR in human RPMI8226 cells assessed as increase in mTORC2-associated SGK phosphorylation by Western blot analysis", "type": "cell-based"}, "[20]": {"molecular_target": "DEP domain-containing mTOR-interacting protein (Homo sapiens) (UniProt Q8TB45)", "assay": "Inhibition of mTOR binding to DEPTOR in human RPMI8226 cells assessed as increase in mTORC2-associated AKT phosphorylation at S473 residue by Western blot analysis", "type": "cell-based"}, "[21]": {"test_system": "RPMI-8226", "assay": "Induction of apoptosis in human RPMI8226 cells assessed as caspase3 activation at 0.12 to 2 uM after 48 hrs by cytofix/cytoperm staining based flow cytometry", "type": "functional, cell-based", "method_in_brief": "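Caspase-3 flow cytometry 48 h after drug exposure of 8226 cells. 10^6 cells washed in PBS, fixed and permeabilized in cytofix/cytoperm, stained 30 min with PE-conjugated anti-active-caspase-3 (1:5 dilution). % apoptosis = drug-treated minus DMSO-control positives; mean ± SD, n = 4.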"}, "[22]": {"test_system": "RPMI-8226", "assay": "Anti-tumor activity against human RPMI8226 cells xenografted in mouse assessed as reduction in tumor growth at 20 mg/kg, ip administered daily for 3 days measured post last dose", "type": "functional, organism-based", "method_in_brief": "as §2"}}, "note": "pIC50: −log10 of the molar value. Activity calls are given as the source filed them. The rule behind the calls is not given here."}
{"smiles": "ClC1=C(Cl)C(Cl)=C(Cl)C1=NNc1cc(Cl)cc(Cl)c1", "values": [{"measurement": "pIC50", "setting": "[1]", "result": 6.10}, {"measurement": "pIC50", "setting": "[2]", "result": 5.70}]}
{"smiles": "ClC1=C(Cl)C(Cl)=C(Cl)C1=NN(c1ccccc1)c1ccccc1", "values": [{"measurement": "pIC50", "setting": "[1]", "result": "< 5.52"}, {"measurement": "pIC50", "setting": "[2]", "result": "< 5.52"}]}
{"smiles": "ClC1=C(Cl)C(Cl)=C(Cl)C1=NNc1ccccc1", "values": [{"measurement": "pIC50", "setting": "[1]", "result": "6.15 to 6.22"}, {"measurement": "pIC50", "setting": "[2]", "result": 5.70}]}
{"smiles": "Fc1cccc(NN=C2C(Cl)=C(Cl)C(Cl)=C2Cl)c1", "values": [{"measurement": "pIC50", "setting": "[1]", "result": "6.22 to 6.30"}, {"measurement": "pIC50", "setting": "[2]", "result": 5.82}]}
{"smiles": "CC(C)(C)OC(=O)NN=C1c2ccccc2-c2ccccc21", "values": [{"measurement": "pIC50", "setting": "[1]", "result": "< 5.30"}, {"measurement": "pIC50", "setting": "[2]", "result": "< 5.30"}]}
{"smiles": "ClC1=C(Cl)C(Cl)=C(Cl)C1=NNC1CCCCC1", "values": [{"measurement": "pIC50", "setting": "[1]", "result": "5.30 to 5.52"}, {"measurement": "pIC50", "setting": "[2]", "result": "< 5.52"}]}
{"smiles": "CN(C)N=C1C(Cl)=C(Cl)C(Cl)=C1Cl", "values": [{"measurement": "pIC50", "setting": "[1]", "result": "5.52 to 5.89"}, {"measurement": "pIC50", "setting": "[2]", "result": "< 5.52"}]}
{"smiles": "CC(C)(C)NN=C1C(Cl)=C(Cl)C(Cl)=C1Cl", "values": [{"measurement": "pIC50", "setting": "[1]", "result": "5.30 to 5.52"}, {"measurement": "pIC50", "setting": "[2]", "result": "< 5.52"}]}
{"smiles": "CC(=O)NN=C1C(Cl)=C(Cl)C(Cl)=C1Cl", "values": [{"measurement": "pIC50", "setting": "[1]", "result": 6.00}]}
{"smiles": "Fc1cccc(NN=C2c3ccccc3-c3ccccc32)c1", "values": [{"measurement": "pIC50", "setting": "[1]", "result": "< 5.30"}, {"measurement": "pIC50", "setting": "[2]", "result": "< 5.30"}]}
{"smiles": "FC(F)(F)c1cccc(NN=C2C(Cl)=C(Cl)C(Cl)=C2Cl)c1", "values": [{"measurement": "Ratio IC50", "setting": "[3]", "result": 136}, {"measurement": "inhibition", "setting": "[4]", "result": "Active"}, {"measurement": "Activity", "setting": "[5]", "result": "inactive"}, {"measurement": "pIC50", "setting": "[6]", "result": 4.82}, {"measurement": "Activity", "setting": "[7]", "result": "Non-Toxic"}, {"measurement": "inhibition", "setting": "[8]", "result": "Active"}, {"measurement": "inhibition", "setting": "[9]", "result": "Active"}, {"measurement": "Activity", "setting": "[10]", "result": "Non-Toxic"}, {"measurement": "Activity", "setting": "[11]", "result": "inactive"}, {"measurement": "Activity", "setting": "[12]", "result": "Non-Toxic"}, {"measurement": "inhibition", "setting": "[13]", "result": "Active"}, {"measurement": "inhibition", "setting": "[14]", "result": "Active"}, {"measurement": "pIC50", "setting": "[1]", "result": "6.77 to 6.96"}, {"measurement": "inhibition", "setting": "[15]", "result": "Active"}, {"measurement": "inhibition", "setting": "[16]", "result": "Active"}, {"measurement": "Activity", "setting": "[17]", "result": "inactive"}, {"measurement": "Activity", "setting": "[18]", "result": "inactive"}, {"measurement": "inhibition", "setting": "[19]", "result": "Active"}, {"measurement": "pIC50", "setting": "[2]", "result": 6.00}, {"measurement": "inhibition", "setting": "[20]", "result": "Active"}, {"measurement": "Activity", "setting": "[21]", "result": "Active"}, {"measurement": "Activity", "setting": "[22]", "result": "Active"}]}
{"smiles": "CC(C)(C)C(=O)NN=C1C(Cl)=C(Cl)C(Cl)=C1Cl", "values": [{"measurement": "Ratio IC50", "setting": "[3]", "result": 14}, {"measurement": "inhibition", "setting": "[4]", "result": "Active"}, {"measurement": "pIC50", "setting": "[6]", "result": 5.90}, {"measurement": "inhibition", "setting": "[8]", "result": "Active"}, {"measurement": "inhibition", "setting": "[14]", "result": "Active"}, {"measurement": "pIC50", "setting": "[1]", "result": "6.92 to 7.05"}, {"measurement": "pIC50", "setting": "[2]", "result": 5.70}, {"measurement": "Activity", "setting": "[21]", "result": "Active"}]}
{"smiles": "Cc1ccc(C(=O)N(N=C2C(Cl)=C(Cl)C(Cl)=C2Cl)C(=O)c2ccc(C)cc2)cc1", "values": [{"measurement": "pIC50", "setting": "[1]", "result": 6.30}, {"measurement": "pIC50", "setting": "[2]", "result": 6.30}]}
{"smiles": "ON=C1C(Cl)=C(Cl)C(Cl)=C1Cl", "values": [{"measurement": "pIC50", "setting": "[1]", "result": "< 5.30"}]}
